Data on 18 molecules can be found in ChEMBL document CHEMBL1212884, “Aryl phosphoramidates of 5-phospho erythronohydroxamic acid, a new class of potent trypanocidal compounds” (J Med Chem, 2010).

Structures are written as SMILES.

One data set has as its system Trypanosoma brucei. Put plainly: Antitrypanosomal activity against Trypanosoma brucei BS427 after 48 hrs by Alamar blue assay. The data set is classed as functional, organism-based. Summed up: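 Bloodstream-form T. b. brucei s427 wild type, grown in HMI-9 + 10% FCS at 37 °C, 5% CO2. Parasites seeded at 4 × 10^4 cells/mL onto 11-point 1:2 serial dilutions from a 200 μM stock in medium; drug-free well as control. After 48 h, Alamar Blue (0.49 mM in PBS) added, 24 h more; fluorescence ex 544/em 590 nm. EC50 fitted; duplicate, repeated three times.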
(In general: Alamar Blue is a resazurin reagent that responds to reducing activity.)

Data set [1] is described as follows: Chemical stability of the compound in phosphate buffer saline at pH 7.4 assessed as half life. Type of data set: physicochemical. As to conditions: for half-life: phosphate buffer saline; for t1/2: buffer. In short, it runs like this: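 Compound incubated in phosphate buffer, pH 7.4, 37 °C, to follow chemical hydrolysis; half-life reported in hours.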
A further data set concerns Blood. The experiment in a line: Half life in mouse blood. Type of data set: ADME, tissue-based. Summed up:
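Prodrugs incubated in mouse blood to gauge their stability toward esterases. Half-life reported in minutes.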

A short description of data set [2]: Chemical stability of the compound in phosphate buffer saline at pH 2 assessed as half life. Type of data set: physicochemical.
Another data set deals with Liver microsomes. The experiment in a line: Clearance in pooled human liver microsomes at 0.5 uM. The data set is classed as ADME, Microsome. Summed up:
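Pooled human liver microsomes (0.5 mg/mL in 50 mM potassium phosphate, pH 7.4) with compound at 0.5 μM; reaction started with excess NADPH. Samples at 0, 3, 6, 9, 15, 30 min, quenched in acetonitrile with internal standard, centrifuged, analysed by UPLC-MS/MS. Rate constant from exponential decay of compound/internal standard peak-area ratio; clearance given as mL/min/g.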

[3] abbreviates: Trypanosoma brucei, BS427, 48 h, read-out: EC50.

On to `COC(=O)[C@@H](C)NP(=O)(OC[C@H]1OC(C)(C)O[C@H]1C(=O)NO)Oc1ccc([N+](=O)[O-])cc1` (some centres not stated), for which the EC50 – broadly, the concentration that produces a half-maximal response – in the data set on Trypanosoma brucei (setting [3]) worked out at 43.8 µM. For the same molecule, the half-life (commonly the time needed for the level to fall by half in the phase considered) in data set [1] was 0.85 h.
For `COC(=O)CNP(=O)(OC[C@H]1OC(C)(C)O[C@H]1C(=O)NO)Oc1ccccc1` (some centres not stated), the t1/2 with Blood is < 0.25 h. Besides, the EC50 in the data set with Trypanosoma brucei (setting [3]) came to 11.4 µM.
Turning to `COC(=O)[C@@H](C)NP(=O)(OC[C@H]1OC(C)(C)O[C@H]1C(=O)NO)Oc1ccccc1` (some centres not stated), the t1/2 in the data set with Blood was < 0.25 h. In data set [1], the half-life is 5 h.
Regarding `CCOC(=O)[C@@H](C)NP(=O)(OC[C@H]1OC(C)(C)O[C@H]1C(=O)NO)Oc1ccccc1` (some centres not stated), the figures for the t1/2 (with Blood; in data set [1]) were < 0.25 h and 29 h, respectively. For the same molecule, in the data set with Trypanosoma brucei (setting [3]), the EC50 amounted to 0.78 µM.
With `COC(=O)[C@H](NP(=O)(OC[C@H]1OC(C)(C)O[C@H]1C(=O)NO)Oc1ccccc1)C(C)C` (some centres not stated), the t1/2 in the data set with Blood stood at 0.75 h; in data set [1], 21 h. Further, the EC50 in the data set with Trypanosoma brucei (setting [3]) came to 0.36 µM.
As to `CCOC(=O)[C@H](NP(=O)(OC[C@H]1OC(C)(C)O[C@H]1C(=O)NO)Oc1ccccc1)C(C)C` (some centres not stated), the t1/2 in the data set on Blood turned out to be 2 h; in data set [1] it was 61 h. Also, the EC50 in the data set with Trypanosoma brucei (setting [3]) stood at 0.24 µM.
Take `CC(C)[C@@H](NP(=O)(OC[C@H]1OC(C)(C)O[C@H]1C(=O)NO)Oc1ccccc1)C(=O)OC(C)(C)C` (some centres not stated): the figures for the t1/2 (in the data set with Blood; in data set [2]; in data set [1]) were 2 h, 28 h and 68 h, respectively. In addition, in the data set with Trypanosoma brucei (setting [3]), the concentration for a half-maximal effect (EC50) was 0.09 µM. The molecule further had a CL with Liver microsomes of 5 mL/min/g.
Turning to `COC(=O)[C@@H](C)NP(=O)(OC[C@H]1OC(C)(C)O[C@H]1C(=O)NO)Oc1ccc(C)cc1` (some centres not stated), the t1/2 is < 0.25 h in the data set on Blood and 30 h in data set [1]. In the data set with Trypanosoma brucei (setting [3]), the EC50 was found to be 0.31 µM.
On to `CCOC(=O)[C@@H](C)NP(=O)(OC[C@H]1OC(C)(C)O[C@H]1C(=O)NO)Oc1ccc(C)cc1` (some centres not stated), for which the 50% effective concentration (EC50) with Trypanosoma brucei (setting [3]) came out at 0.18 µM. Further, the t1/2 in data set [1] amounted to 34 h.
For the molecule `COC(=O)[C@H](NP(=O)(OC[C@H]1OC(C)(C)O[C@H]1C(=O)NO)Oc1ccc(C)cc1)C(C)C` (some centres not stated), the t1/2 in data set [2] is 28 h; in data set [1] it was 45 h. Also, the EC50 in the data set with Trypanosoma brucei (setting [3]) was 0.15 µM.
In the case of `CCOC(=O)[C@H](NP(=O)(OC[C@H]1OC(C)(C)O[C@H]1C(=O)NO)Oc1ccc(C)cc1)C(C)C` (some centres not stated), the t1/2 in the data set with Blood turned out to be 0.75 h; in data set [2], 15 h; in data set [1], 25 h. Besides, in the data set with Trypanosoma brucei (setting [3]), the EC50 is 0.04 µM.
With `COC(=O)[C@@H](C)NP(=O)(OC[C@H]1OC(C)(C)O[C@H]1C(=O)NO)Oc1ccc(OC)cc1` (some centres not stated), the t1/2 in data set [2] worked out at 8.5 h. In addition, in the data set on Trypanosoma brucei (setting [3]), the EC50 is 3.79 µM.
`CCOC(=O)[C@H](NP(=O)(OC[C@H]1OC(C)(C)O[C@H]1C(=O)NO)Oc1ccc(OC)cc1)C(C)C` (some centres not stated): the EC50 with Trypanosoma brucei (setting [3]) amounted to 0.11 µM.
Take `COC(=O)[C@@H](C)NP(=O)(OC[C@H]1OC(C)(C)O[C@H]1C(=O)NO)Oc1cccc(C)c1C` (some centres not stated): the EC50 in the data set on Trypanosoma brucei (setting [3]) is 0.27 µM. Also, the half-life in data set [1] turned out to be 30 h.
`CCOC(=O)[C@H](NP(=O)(OC[C@H]1OC(C)(C)O[C@H]1C(=O)NO)Oc1cccc(C)c1C)C(C)C` (some centres not stated): the t1/2 in the data set on Blood was 1 h; in data set [2], 10 h; in data set [1] it was 48 h. Moreover, the EC50 in the data set with Trypanosoma brucei (setting [3]) was 0.05 µM.
Regarding `Cc1cccc(OP(=O)(N[C@@H](C(=O)OC(C)(C)C)C(C)C)OC[C@H]2OC(C)(C)O[C@H]2C(=O)NO)c1C` (some centres not stated), the t1/2 is > 8 h with Blood and > 24 h in data set [1]. For the same molecule, the EC50 in the data set on Trypanosoma brucei (setting [3]) amounted to 0.008 µM. Also, the CL in the data set on Liver microsomes is 10 mL/min/g.
On to `CC1(C)O[C@H](COP2(=O)OCc3ccccc3O2)[C@H](C(=O)NO)O1` (some centres not stated), for which, in the data set with Trypanosoma brucei, the EC50 entry is listed as “Not Active”.
Take `CC1(C)O[C@H](COP(=O)(O)O)[C@H](C(=O)NO)O1`: the EC50 in the data set on Trypanosoma brucei (setting [3]) was > 330 µM.
